In ChEMBL document CHEMBL1141882, “Synthesis and biological testing of purine derivatives as potential ATP-competitive kinase inhibitors” (J Med Chem, 2005):

What was measured:
[1] = target: RAC-alpha serine/threonine-protein kinase (Homo sapiens) (UniProt P31749); experiment: Inhibition of human Protein kinase B alpha at 30 uM
Outline: (§1)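 Kinase activity assayed with ATP at 100 µM, deliberately higher than usual assay ATP levels because the inhibitors are assumed ATP-competitive. Results are reported as percent inhibition of each kinase.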

[2] = target: Ca2+/calmodulin-dependent protein kinase II (CaM kinase II) (Rattus norvegicus) (UniProt P11275+P08413+P15791+P11730); experiment: Inhibition of rat Calcium/calmodulin-dependent protein kinase type II at 30 uM; type: protein assay; outline: as §1
[3] = target: Dual specificity mitogen-activated protein kinase kinase 1 (Homo sapiens) (UniProt Q02750); experiment: Inhibition of human Mitogen activated protein kinase kinase 1 (MEK1) at 30 uM; outline: as §1
[4] = target: Mitogen-activated protein kinase 8 (Homo sapiens) (UniProt P45983); experiment: Inhibition of human c-Jun N-terminal kinase-1 alpha-1 at 30 uM; outline: as §1
[5] = target: Protein kinase C alpha type (Homo sapiens) (UniProt P17252); experiment: Inhibition of human Protein kinase C alpha; set-up: concentration or dose not given beside the values; conditions: concentration not given here
[6] = target: RAF proto-oncogene serine/threonine-protein kinase (Homo sapiens) (UniProt P04049); experiment: Inhibition of human RAF proto-oncogene serine/threonine-protein kinase at 30 uM; outline: as §1
[7] = target: Mitogen-activated protein kinase 9 (Homo sapiens) (UniProt P45984); experiment: Inhibition of human c-Jun N-terminal kinase-2 alpha-2 at 30 uM; outline: as §1
[8] = target: Glycogen synthase kinase-3 beta (Homo sapiens) (UniProt P49841); experiment: Inhibition of human Glycogen synthase kinase-3 beta at 30 uM; outline: as §1
[9] = target: Mitogen-activated protein kinase 10 (Rattus norvegicus) (UniProt P49187); experiment: Inhibition of rat c-Jun N-terminal kinase-3 at 30 uM; outline: as §1
[10] = target: Mitogen-activated protein kinase 1 (Homo sapiens) (UniProt P28482); experiment: Inhibition of human Mitogen-activated protein kinase 2 at 30 uM; outline: as §1
[11] = target: Mitogen-activated protein kinase 14 (Homo sapiens) (UniProt Q16539); experiment: Inhibition of human stress-activated protein kinase-2 alpha (p38 MAP-kinase) at 30 uM; outline: as §1
[12] = target: cAMP-dependent protein kinase (PKA) (Homo sapiens) (UniProt P22694+P17612+P22612); experiment: Inhibition of human cAMP-dependent protein kinase (PKA); type: protein assay; set-up: concentration or dose not given beside the values; conditions: concentration not given here
[13] = target: Rho-associated protein kinase 2 (Homo sapiens) (UniProt O75116); experiment: Inhibition of human Rho-dependent protein kinase-II at 30 uM
[14] = target: Tyrosine-protein kinase Lck (Homo sapiens) (UniProt P06239); experiment: Inhibition of human lymphocyte protein tyrosine kinase Lck at 30 uM; outline: as §1

Chain of Dual specificity mitogen-activated protein kinase kinase 1 (Homo sapiens) (Q02750 whole entry): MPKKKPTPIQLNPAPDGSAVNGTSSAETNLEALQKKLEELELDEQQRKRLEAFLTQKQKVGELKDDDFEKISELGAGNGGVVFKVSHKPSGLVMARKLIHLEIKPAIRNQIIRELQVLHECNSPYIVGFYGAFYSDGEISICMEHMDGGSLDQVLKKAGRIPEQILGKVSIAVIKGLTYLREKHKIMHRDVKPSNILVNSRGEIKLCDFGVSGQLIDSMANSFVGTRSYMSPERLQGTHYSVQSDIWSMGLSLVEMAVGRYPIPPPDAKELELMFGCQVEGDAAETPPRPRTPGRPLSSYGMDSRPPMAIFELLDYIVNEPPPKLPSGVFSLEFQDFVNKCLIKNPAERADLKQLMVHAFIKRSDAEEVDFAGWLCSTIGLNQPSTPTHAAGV
Chain of Mitogen-activated protein kinase 10 (Rattus norvegicus) (P49187 whole entry): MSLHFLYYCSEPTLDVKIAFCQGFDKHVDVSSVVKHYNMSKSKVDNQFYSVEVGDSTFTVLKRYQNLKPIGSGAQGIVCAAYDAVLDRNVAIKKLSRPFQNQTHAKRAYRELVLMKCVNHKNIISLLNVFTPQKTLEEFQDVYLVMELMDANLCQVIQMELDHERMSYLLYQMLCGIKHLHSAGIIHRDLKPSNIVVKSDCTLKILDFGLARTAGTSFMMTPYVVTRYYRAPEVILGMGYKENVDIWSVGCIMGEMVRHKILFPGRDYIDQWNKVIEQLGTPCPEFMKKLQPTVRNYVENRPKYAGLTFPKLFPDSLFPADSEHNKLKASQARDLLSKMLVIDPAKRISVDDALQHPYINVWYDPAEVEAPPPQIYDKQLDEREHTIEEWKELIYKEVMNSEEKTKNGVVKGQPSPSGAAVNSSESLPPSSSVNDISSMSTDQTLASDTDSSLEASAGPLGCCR
Chain of Mitogen-activated protein kinase 1 (Homo sapiens) (P28482 whole entry): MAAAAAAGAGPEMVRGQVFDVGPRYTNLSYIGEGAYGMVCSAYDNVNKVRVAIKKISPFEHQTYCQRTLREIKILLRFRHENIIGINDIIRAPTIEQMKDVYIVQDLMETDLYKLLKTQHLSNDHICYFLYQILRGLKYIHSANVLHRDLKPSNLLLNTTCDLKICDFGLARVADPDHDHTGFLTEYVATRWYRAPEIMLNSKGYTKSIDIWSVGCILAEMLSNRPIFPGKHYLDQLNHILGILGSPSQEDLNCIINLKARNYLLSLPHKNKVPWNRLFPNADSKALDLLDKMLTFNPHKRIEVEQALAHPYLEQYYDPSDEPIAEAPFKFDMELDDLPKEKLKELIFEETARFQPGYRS
Chain of Rho-associated protein kinase 2 (Homo sapiens) (O75116 whole entry, looked up): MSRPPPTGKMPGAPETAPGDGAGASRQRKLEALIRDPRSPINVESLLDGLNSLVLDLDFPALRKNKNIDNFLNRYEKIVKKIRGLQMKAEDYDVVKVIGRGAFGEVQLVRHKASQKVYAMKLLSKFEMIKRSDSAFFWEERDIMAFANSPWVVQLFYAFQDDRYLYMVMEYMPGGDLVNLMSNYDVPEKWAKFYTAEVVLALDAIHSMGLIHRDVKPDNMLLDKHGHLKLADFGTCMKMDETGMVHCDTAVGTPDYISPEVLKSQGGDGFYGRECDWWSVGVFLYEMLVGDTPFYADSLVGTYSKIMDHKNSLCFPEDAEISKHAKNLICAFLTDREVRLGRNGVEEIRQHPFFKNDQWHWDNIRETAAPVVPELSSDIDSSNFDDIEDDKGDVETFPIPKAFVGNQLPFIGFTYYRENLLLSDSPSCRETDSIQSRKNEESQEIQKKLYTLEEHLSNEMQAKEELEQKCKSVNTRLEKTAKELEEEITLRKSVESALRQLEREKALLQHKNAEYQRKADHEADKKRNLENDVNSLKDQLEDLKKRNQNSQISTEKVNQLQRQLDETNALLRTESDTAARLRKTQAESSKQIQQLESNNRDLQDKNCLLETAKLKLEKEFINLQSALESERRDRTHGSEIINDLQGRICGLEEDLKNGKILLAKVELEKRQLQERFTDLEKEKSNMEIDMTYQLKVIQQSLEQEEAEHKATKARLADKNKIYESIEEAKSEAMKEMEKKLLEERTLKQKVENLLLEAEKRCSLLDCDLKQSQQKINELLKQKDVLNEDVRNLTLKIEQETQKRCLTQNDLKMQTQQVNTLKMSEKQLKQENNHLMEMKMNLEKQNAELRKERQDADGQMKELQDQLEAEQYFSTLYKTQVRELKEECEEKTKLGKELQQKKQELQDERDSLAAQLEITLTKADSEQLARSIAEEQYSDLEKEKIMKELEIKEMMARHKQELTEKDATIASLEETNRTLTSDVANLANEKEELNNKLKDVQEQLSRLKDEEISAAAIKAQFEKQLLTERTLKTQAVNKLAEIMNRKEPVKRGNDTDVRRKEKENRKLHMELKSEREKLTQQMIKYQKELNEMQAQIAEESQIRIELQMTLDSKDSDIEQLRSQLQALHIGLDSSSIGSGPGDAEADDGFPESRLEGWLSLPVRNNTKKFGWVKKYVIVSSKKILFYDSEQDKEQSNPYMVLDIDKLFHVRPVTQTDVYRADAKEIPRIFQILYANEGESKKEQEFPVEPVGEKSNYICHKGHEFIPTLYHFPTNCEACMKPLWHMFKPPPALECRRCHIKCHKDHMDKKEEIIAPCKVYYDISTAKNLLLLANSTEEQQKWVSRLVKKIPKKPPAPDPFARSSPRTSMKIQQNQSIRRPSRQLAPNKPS
Chain of Glycogen synthase kinase-3 beta (Homo sapiens) (P49841 whole entry, looked up): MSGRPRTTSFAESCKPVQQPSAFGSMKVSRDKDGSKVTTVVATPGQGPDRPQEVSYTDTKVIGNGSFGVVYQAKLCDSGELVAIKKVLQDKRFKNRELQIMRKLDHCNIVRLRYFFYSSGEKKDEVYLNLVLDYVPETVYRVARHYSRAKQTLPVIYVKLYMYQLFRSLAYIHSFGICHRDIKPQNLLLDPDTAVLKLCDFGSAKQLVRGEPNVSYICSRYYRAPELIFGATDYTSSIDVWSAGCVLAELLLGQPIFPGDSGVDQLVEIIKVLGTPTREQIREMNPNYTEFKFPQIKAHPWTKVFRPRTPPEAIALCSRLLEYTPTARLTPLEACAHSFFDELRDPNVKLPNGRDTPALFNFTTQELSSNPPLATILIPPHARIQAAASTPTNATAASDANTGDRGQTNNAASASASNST
Chain of Mitogen-activated protein kinase 9 (Homo sapiens) (P45984 whole entry, looked up): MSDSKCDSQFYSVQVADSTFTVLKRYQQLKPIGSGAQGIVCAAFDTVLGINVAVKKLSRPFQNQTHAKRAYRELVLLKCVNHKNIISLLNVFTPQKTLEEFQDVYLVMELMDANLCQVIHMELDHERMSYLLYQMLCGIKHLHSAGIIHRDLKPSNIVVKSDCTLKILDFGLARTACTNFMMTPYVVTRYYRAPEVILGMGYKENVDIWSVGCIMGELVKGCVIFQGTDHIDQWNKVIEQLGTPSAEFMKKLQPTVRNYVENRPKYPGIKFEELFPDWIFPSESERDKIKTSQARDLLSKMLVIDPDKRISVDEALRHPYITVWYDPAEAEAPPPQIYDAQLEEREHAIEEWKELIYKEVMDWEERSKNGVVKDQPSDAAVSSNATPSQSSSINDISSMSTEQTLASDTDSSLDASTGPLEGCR
Chain of Mitogen-activated protein kinase 14 (Homo sapiens) (Q16539 whole entry): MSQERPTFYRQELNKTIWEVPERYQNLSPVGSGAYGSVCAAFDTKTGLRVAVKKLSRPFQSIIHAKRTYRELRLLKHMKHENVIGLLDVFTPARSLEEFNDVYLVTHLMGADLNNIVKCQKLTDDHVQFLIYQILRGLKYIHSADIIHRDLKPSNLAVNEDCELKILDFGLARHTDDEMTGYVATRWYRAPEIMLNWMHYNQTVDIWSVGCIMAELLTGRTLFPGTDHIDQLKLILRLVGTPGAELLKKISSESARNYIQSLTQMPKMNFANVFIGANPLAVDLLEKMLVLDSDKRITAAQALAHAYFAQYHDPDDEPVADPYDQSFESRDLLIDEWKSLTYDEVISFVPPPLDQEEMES
Chain of RAF proto-oncogene serine/threonine-protein kinase (Homo sapiens) (P04049 whole entry): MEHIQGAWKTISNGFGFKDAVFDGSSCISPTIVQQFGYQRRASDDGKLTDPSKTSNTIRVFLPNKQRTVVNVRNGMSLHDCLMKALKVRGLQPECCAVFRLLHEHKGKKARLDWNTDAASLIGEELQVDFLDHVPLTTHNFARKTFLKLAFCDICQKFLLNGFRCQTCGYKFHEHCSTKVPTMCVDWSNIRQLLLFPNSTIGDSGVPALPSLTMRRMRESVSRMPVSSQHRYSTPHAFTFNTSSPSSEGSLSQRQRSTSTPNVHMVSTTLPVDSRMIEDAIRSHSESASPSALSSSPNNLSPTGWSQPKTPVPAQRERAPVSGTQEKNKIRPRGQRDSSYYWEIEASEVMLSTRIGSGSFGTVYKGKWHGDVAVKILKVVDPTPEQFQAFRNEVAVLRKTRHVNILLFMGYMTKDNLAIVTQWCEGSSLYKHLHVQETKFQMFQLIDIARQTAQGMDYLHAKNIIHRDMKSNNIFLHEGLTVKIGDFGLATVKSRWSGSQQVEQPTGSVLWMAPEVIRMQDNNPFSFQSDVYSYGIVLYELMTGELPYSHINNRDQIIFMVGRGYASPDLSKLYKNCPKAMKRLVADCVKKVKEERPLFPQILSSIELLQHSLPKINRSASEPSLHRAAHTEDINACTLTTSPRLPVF
Chain of Mitogen-activated protein kinase 8 (Homo sapiens) (P45983 whole entry): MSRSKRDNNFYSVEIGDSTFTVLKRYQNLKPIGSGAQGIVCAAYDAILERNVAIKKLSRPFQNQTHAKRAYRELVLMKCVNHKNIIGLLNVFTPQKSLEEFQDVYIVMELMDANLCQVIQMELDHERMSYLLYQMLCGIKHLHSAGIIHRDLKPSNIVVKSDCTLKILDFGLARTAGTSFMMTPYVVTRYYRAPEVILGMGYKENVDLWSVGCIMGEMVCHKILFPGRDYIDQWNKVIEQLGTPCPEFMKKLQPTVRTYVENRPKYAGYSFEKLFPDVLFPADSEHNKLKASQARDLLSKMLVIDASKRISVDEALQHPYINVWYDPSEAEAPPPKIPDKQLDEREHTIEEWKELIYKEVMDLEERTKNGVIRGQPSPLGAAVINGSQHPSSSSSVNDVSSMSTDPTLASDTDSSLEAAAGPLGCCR

Structure (SMILES) | inhibition [1] | inhibition [2] | inhibition [3] | inhibition [4] | inhibition [5] | inhibition [6] | inhibition [7] | inhibition [8] | inhibition [9] | inhibition [10] | inhibition [11] | inhibition [12] | inhibition [13] | inhibition [14]
Fc1ccc(Sc2ncnc3c2ncn3Cc2ccccc2)cc1 | 1% | 0% | 4% | 0% | 0% | 0% | 0% | 0% | 0% | 0% | 64% | 0% | 5% | 16%
Cn1c(-c2ccccc2)nc2c(-c3ccc(F)cc3)ncnc21 | 31% | 5% | 5% | 2% | 17% | 24% | 8% | 26% | 12% | 1% | 23% | 0% | 0% | 17%
Cn1cnc2c(SCc3ccccc3)ncnc21 | 4% | 0% | 6% | 1% | 13% | 12% | 7% | 10% | 5% | 0% | 22% | 0% | 1% | 6%
c1ccc(C[n+]2c[nH]c3ncncc32)cc1 | 9% | 7% | 4% | 0% | 18% | 10% | 4% | 13% | 13% | 7% | 6% | 0% | 7% | 7%
Fc1ccc(-[n+]2c[nH]c3ncncc32)cc1 | 0% | 0% | 0% | 1% | 2% | 0% | 0% | 0% | 4% | 0% | 0% | 0% | 2% | 9%
c1ccc(Cn2cnc3c(Sc4ccccc4)ncnc32)cc1 | 1% | 3% | 6% | 0% | 0% | 0% | 0% | 1% | 0% | 0% | 64% | 0% | 1% | 0%
c1ccc(Sc2ncnc3[nH]cnc23)cc1 | 0% | 0% | 0% | 0% | 3% | 6% | 0% | 1% | 0% | 13% | 54% | 8% | 33% | 5%
Cn1c(-c2ccc(S(C)(=O)=O)cc2)nc2c(Sc3ccc(F)cc3)ncnc21 | 4% | 0% | 0% | 0% | 7% | 6% | 2% | 0% | 5% | 0% | 19% | 3% | 0% | 10%
Cn1c(C#CCCO)nc2c(Sc3ccccc3)ncnc21 | 33% | 10% | 0% | 0% | 18% | 0% | 0% | 0% | 0% | 0% | 3% | 0% | 0% | 11%
Cn1c(-c2ccccc2)nc2c(Sc3ccc(F)cc3)ncnc21 | 29% | 8% | 7% | 2% | 17% | 14% | 0% | 22% | 16% | 1% | 29% | 3% | 9% | 20%
Cn1c(-c2ccccc2)nc2c(Sc3ccccc3)ncnc21 | 42% | 1% | 4% | 0% | 13% | 12% | 0% | 0% | 12% | 0% | 44% | 3% | 1% | 5%

Continued, values first:

inhibition [1] | inhibition [2] | inhibition [3] | inhibition [4] | inhibition [5] | inhibition [6] | inhibition [7] | inhibition [8] | inhibition [9] | inhibition [10] | inhibition [11] | inhibition [12] | inhibition [13] | inhibition [14] | Structure (SMILES)
0% | 8% | 8% | 5% | 11% | 27% | 6% | 14% | 19% | 57% | 13% | 0% | 7% | 9% | Cn1cnc2c(Nc3ccc(F)cc3)ncnc21
18% | 2% | 34% | 13% | 17% | 24% | 0% | 0% | 10% | 48% | 30% | 40% | 52% | 42% | Fc1ccc(Nc2[nH]cnc3ncnc2-3)cc1
0% | 0% | 0% | 0% | 3% | 1% | 0% | 0% | 0% | 0% | 18% | 0% | 9% | 0% | Fc1ccc(Oc2[nH]cnc3ncnc2-3)cc1
0% | 5% | 6% | 10% | 7% | 12% | 10% | 0% | 9% | 12% | 38% | 1% | 6% | 2% | Cn1cnc2c(Sc3ccc(F)cc3)ncnc21
8% | 5% | 0% | 0% | 15% | 7% | 0% | 10% | 12% | 4% | 5% | 0% | 4% | 13% | Fc1ccc(C[n+]2c[nH]c3ncncc32)cc1
11% | 5% | 7% | 10% | 12% | 16% | 6% | 14% | 9% | 8% | 21% | 0% | 6% | 5% | Cn1cnc2c(SCc3ccc(F)cc3)ncnc21
0% | 2% | 3% | 0% | 7% | 9% | 0% | 5% | 30% | 3% | 8% | 7% | 1% | 0% | c1ccc(Cc2[nH]cnc3ncnc2-3)cc1
0% | 9% | 7% | 0% | 16% | 16% | 0% | 5% | 9% | 0% | 8% | 0% | 0% | 22% | Nc1ncnc2c1ncn2Cc1ccc(F)cc1
6% | 3% | 0% | 0% | 4% | 47% | 0% | 0% | 12% | 5% | 29% | – | 18% | 16% | Fc1ccc(CSc2[nH]cnc3ncnc2-3)cc1
